Series [1] in a line: Cytotoxicity against CD mouse macrophages assessed as cell viability at 50 uM by trypan blue exclusion test. The class given is cell-based, Macrophage. Particulars: read-out: Activity.
Series [2] has as its system Macrophage. As to the kind of experiment: Radical scavenging activity in CD mouse macrophages assessed as inhibition of superoxide anion generation at 50 uM relative to control. The class given is functional. A digest of the protocol:
(§1)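 Superoxide anion (O2•-) generation was measured in macrophage cells stimulated with the tumor promoter 12-O-tetradecanoylphorbol-13-acetate (TPA), and test samples were evaluated for suppression of this TPA-induced generation.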

The target in series [3] is T1, Xanthine dehydrogenase/oxidase (Homo sapiens, UniProt P47989). As to the kind of experiment: Inhibition of XOD at 125 uM relative to control.
T1 sequence (P47989 whole entry): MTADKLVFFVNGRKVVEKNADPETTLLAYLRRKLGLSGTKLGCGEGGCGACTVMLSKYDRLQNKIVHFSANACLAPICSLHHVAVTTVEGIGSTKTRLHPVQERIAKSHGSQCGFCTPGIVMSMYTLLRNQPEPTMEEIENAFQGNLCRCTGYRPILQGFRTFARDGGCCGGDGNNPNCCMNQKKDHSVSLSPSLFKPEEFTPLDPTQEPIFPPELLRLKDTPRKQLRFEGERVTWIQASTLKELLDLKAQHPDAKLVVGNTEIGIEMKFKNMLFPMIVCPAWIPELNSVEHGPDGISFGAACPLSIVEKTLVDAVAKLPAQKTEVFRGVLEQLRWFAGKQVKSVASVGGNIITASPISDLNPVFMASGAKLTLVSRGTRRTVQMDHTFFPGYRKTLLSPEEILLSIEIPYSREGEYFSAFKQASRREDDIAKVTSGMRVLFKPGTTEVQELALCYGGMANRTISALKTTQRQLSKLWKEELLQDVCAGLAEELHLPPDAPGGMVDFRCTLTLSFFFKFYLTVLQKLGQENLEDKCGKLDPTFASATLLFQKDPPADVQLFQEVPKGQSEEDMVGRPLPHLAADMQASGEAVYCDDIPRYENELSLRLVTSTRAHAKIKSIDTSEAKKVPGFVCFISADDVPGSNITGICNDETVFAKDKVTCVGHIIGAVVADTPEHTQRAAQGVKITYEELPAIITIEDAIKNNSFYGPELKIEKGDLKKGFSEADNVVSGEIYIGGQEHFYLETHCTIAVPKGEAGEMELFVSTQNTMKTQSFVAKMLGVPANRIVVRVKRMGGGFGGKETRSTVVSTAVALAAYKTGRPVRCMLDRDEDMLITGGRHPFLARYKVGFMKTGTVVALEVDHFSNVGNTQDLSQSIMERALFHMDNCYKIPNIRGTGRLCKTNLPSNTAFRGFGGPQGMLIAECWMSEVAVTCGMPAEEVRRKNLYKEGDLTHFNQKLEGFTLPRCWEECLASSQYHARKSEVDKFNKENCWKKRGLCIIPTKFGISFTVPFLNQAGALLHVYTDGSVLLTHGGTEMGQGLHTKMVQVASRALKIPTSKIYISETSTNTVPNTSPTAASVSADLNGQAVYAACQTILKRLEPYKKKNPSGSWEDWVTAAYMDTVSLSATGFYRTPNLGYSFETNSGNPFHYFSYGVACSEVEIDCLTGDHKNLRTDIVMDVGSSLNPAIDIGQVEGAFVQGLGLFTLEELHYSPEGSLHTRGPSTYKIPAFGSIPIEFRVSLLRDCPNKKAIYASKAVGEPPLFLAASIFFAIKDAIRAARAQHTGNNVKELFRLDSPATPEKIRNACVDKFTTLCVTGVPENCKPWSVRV
Series [4] deals with T1, Xanthine dehydrogenase/oxidase. As to the kind of experiment: Inhibition of XOD at 25 uM relative to control.
Series [5] deals with Macrophage. As to the kind of experiment: Radical scavenging activity in CD mouse macrophages assessed as inhibition of superoxide anion generation at 25 uM relative to control. The class given is functional. A digest of the protocol:
as §1

Here are results for one compound from ChEMBL document CHEMBL1151224, “Geranylgeraniol-type diterpenoids, boletinins A-J, from Boletinus cavipes as inhibitors of superoxide anion generation in macrophage cells” (J Nat Prod, 2004).

The structures appear in SMILES notation.

One may read the inhibition as the percentage by which the read-out fell short of the control. In the case of `O=c1c(O)c(-c2ccc(O)c(O)c2)oc2cc(O)cc(O)c12` [QUERCETIN], the viability at 50 µM in series [1] was 101%. Besides, the inhibition at 50 µM in the series with Macrophage [2] came to 28%. Besides, the inhibition at 125 µM in series [3] amounted to 72%. Further, the inhibition at 25 µM is 31% in series [4] and 19% in the series with Macrophage [5].
